According to ChEMBL document CHEMBL5143661, “Efficiency of bis-amidate phosphonate prodrugs” (Bioorg Med Chem Lett, 2022):

Experiments:
[1] = test system: K562; test: Cytotoxicity against human K562 cells assessed as inhibition of cell growth incubated for 72 hrs; type: functional, cell-based; details: K562, 72 h
[2] = Induction of interferon gamma production in human Vgamma9Vdelta2 T cells pretreated with K562 cells followed by compound washout and cocultured with Vgamma9Vdelta2 T cells and measured after 60 mins by ELISA; type: functional, cell-based; details: Vgamma9Vdelta2 T cell
How it was run: (§1)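 K562 cells loaded with compound over a dose range for 15, 60 or 240 min, washed, then co-cultured with human Vγ9Vδ2 T cells.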

[3] = Induction of interferon gamma production in human Vgamma9Vdelta2 T cells pretreated with K562 cells followed by compound washout and cocultured with Vgamma9Vdelta2 T cells and measured after 15 mins by ELISA; type: functional, cell-based; details: Vgamma9Vdelta2 T cell; how it was run: as §1
[4] = Stability of the compound in human K562 cell lysates in lysis buffer assessed as parent compound remaining measured after 4 hrs; type: ADME, subcellular; details: k562, 4 h
How it was run: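 Compound incubated 4 h in K562 cell extract, 5 mg/mL in lysis buffer; percent parent remaining determined (n=2).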

[5] = Induction of interferon gamma production in human Vgamma9Vdelta2 T cells pretreated with K562 cells followed by compound washout and cocultured with Vgamma9Vdelta2 T cells and measured after 240 mins by ELISA; type: functional, cell-based; details: Vgamma9Vdelta2 T cell; how it was run: as §1
[6] = Induction of Vgamma9Vdelta2 T cell proliferation in human peripheral blood; type: functional, cell-based
[7] = Stability of the compound in 50% plasma (unknown origin) in PBS assessed as parent compound remaining measured after 24 hrs; type: ADME, cell-free; details: unidentified
How it was run: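 Compound incubated 24 h in 50% plasma diluted in phosphate-buffered saline; percent parent remaining determined (n=2).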

Row | SMILES | IC50 [1] [µM] | EC50 [2] [µM] | EC50 [3] [µM] | Stability [4] [%] | EC50 [5] [µM] | EC50 [6] [µM] | Stability [7] [%]
1 | CCOC(=O)CNP(=O)(CC/C=C(\C)CO)Oc1ccccc1 (racemic) | > 100 | 0.23 | 1.5 | 86 | 0.051 |  | 
2 | COC(=O)[C@@H](NP(=O)(CC/C=C(\C)CO)N[C@H](C(=O)OC)C(C)C)C(C)C | 10 | 5.7 | 14 | 74 | 1.9 | 0.03 | 86
3 | CCOC(=O)CNP(=O)(CCC=C(C)C)NCC(=O)OCC |  |  |  | 86 |  |  | 82
4 | COC(=O)[C@@H](NP(=O)(CCC=C(C)C)N[C@H](C(=O)OC)C(C)C)C(C)C |  |  |  | 85 |  |  | 99
5 | CCOC(=O)[C@H](C)NP(=O)(CCC=C(C)C)N[C@@H](C)C(=O)OCC |  |  |  | 31 |  |  | 70
6 | CCOC(=O)CNP(=O)(CC/C=C(\C)CO)NCC(=O)OCC | > 100 | 7.2 | 23 | 57 | 1.6 | 0.043 | 82
7 | CC(C)=CCCP(=O)(N[C@@H](C)C(=O)OC(C)C)N[C@@H](C)C(=O)OC(C)C |  |  |  | 79 |  |  | 90
8 | C/C(=C\CCP(=O)(OCOC(=O)C(C)(C)C)OCOC(=O)C(C)(C)C)CO | > 100 | 0.03 | 0.043 | 0 | 0.024 |  | 
